The values that follow come from ChEMBL document CHEMBL1142516, “Design, synthesis, and structure-affinity relationships of novel series of sialosides as CD22-specific inhibitors” (J Med Chem, 2008).

One experiment addresses T1, B-cell receptor CD22 (Homo sapiens, UniProt P20273).
T1 sequence (P20273 whole entry): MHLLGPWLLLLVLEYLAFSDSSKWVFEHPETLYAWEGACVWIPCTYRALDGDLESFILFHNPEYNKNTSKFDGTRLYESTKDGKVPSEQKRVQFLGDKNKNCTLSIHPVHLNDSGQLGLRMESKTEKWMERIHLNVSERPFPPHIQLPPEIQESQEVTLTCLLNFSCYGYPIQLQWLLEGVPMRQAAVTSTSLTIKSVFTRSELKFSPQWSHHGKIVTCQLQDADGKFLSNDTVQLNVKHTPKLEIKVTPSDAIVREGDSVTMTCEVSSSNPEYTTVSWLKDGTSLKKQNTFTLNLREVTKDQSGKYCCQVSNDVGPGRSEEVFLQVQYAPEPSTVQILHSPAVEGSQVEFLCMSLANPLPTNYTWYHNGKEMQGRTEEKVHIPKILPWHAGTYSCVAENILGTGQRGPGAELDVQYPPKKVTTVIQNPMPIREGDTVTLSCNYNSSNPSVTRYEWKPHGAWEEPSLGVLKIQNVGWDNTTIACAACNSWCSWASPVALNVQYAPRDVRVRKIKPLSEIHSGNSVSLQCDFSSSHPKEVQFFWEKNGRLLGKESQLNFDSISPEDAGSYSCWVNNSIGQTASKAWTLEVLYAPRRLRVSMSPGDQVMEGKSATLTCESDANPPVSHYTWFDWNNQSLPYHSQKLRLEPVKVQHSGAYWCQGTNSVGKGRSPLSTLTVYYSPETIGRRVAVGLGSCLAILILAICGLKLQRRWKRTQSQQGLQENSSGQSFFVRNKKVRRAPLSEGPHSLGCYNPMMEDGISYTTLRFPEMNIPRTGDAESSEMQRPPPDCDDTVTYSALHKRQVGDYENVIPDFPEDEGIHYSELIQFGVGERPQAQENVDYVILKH
Kind of experiment: Binding affinity to biotinylated human CD22-human IgG1 chimeric protein expressed in mouse J558LST6 cells by flow cytometry. The experiment is classed as cell-based. In outline: (§1)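 IC50 from inhibition of CD22-Fc binding to alpha2,6-sialic acid on ST6GalI-transfected J558L mouse myeloma cells (J558LST6), incubated with CD22-Fc plus varied sialoside concentrations. Detection with Alexa Fluor 647-streptavidin, 30 min on ice, then flow cytometry. % binding = (A−B)/(C−B)×100 using MFI: A, sialoside sample; B, parent J558L; C, untreated J558LST6. IC50 taken as 50% binding inhibition; means of ≥3 independent determinations.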
For orientation: Flow cytometry measures light scatter and fluorescence of single cells or particles in a stream.

A short description of experiment [1]: Binding affinity to biotinylated mouse CD22-human IgG1 chimeric protein expressed in mouse J558LST6 cells by flow cytometry. The experiment is classed as cell-based. In outline: as §1

A word on the IC50: it is the concentration needed to halve the response being measured. Consider `COc1ccc(O[C@@H]2O[C@H](CO[C@]3(C(=O)O)C[C@H](O)[C@@H](NC(=O)CO)[C@H]([C@H](O)[C@H](O)CNCC4CCCCC4)O3)[C@H](O)[C@H](O)[C@H]2O)cc1`, for which the IC50 amounted to 37.7 µM at B-cell receptor CD22 and 9.5 µM in experiment [1].

`COc1ccc(O[C@@H]2O[C@H](CO[C@]3(C(=O)O)C[C@H](O)[C@@H](NC(=O)CO)[C@H]([C@H](O)[C@H](O)CNCc4ccccc4)O3)[C@H](O)[C@H](O)[C@H]2O)cc1`: the IC50 on B-cell receptor CD22 came to 123 µM; in experiment [1], 25.7 µM.

Take `COc1ccc(O[C@@H]2O[C@H](CO[C@]3(C(=O)O)C[C@H](O)[C@@H](NC(=O)CO)[C@H]([C@H](O)[C@H](O)CNC(=O)Cc4ccc(-c5cccc(O)c5)cc4)O3)[C@H](O)[C@H](O)[C@H]2O)cc1`: the IC50 is 4.3 µM at B-cell receptor CD22 and 2.9 µM in experiment [1].

For `COc1ccc(O[C@@H]2O[C@H](CO[C@]3(C(=O)O)C[C@H](O)[C@@H](NC(=O)CO)[C@H]([C@H](O)[C@H](O)CNC(=O)CCCc4ccc5ccc6cccc7ccc4c5c67)O3)[C@H](O)[C@H](O)[C@H]2O)cc1`, the IC50 is 21.1 µM on B-cell receptor CD22 and 66.8 µM in experiment [1].

Turning to `COc1ccc(O[C@@H]2O[C@H](CO[C@]3(C(=O)O)C[C@H](O)[C@@H](NC(=O)CO)[C@H]([C@H](O)[C@H](O)CNCCCCc4ccc(-c5ccccc5)cc4)O3)[C@H](O)[C@H](O)[C@H]2O)cc1`, the IC50 is 6.22 µM at B-cell receptor CD22 and 4.1 µM in experiment [1].

With `COc1ccc(O[C@@H]2O[C@H](CO[C@]3(C(=O)O)C[C@H](O)[C@@H](NC(=O)CO)[C@H]([C@H](O)[C@H](O)CNCc4cc(OC)cc(OC)c4)O3)[C@H](O)[C@H](O)[C@H]2O)cc1`, the IC50 at B-cell receptor CD22 came to 24.8 µM; in experiment [1] it was 77.5 µM.

For `COc1ccc(O[C@@H]2O[C@H](CO[C@]3(C(=O)O)C[C@H](O)[C@@H](NC(=O)CO)[C@H]([C@H](O)[C@H](O)CNCc4ccc(-c5ccc(C(F)(F)F)cc5)cc4)O3)[C@H](O)[C@H](O)[C@H]2O)cc1`, the IC50 was 45 µM on B-cell receptor CD22 and 48 µM in experiment [1].

As to `COc1ccc(O[C@@H]2O[C@H](CO[C@]3(C(=O)O)C[C@H](O)[C@@H](NC(=O)CO)[C@H]([C@H](O)[C@H](O)CNC(=O)Cc4ccc(-c5ccccc5)cc4)O3)[C@H](O)[C@H](O)[C@H]2O)cc1`, the values for the IC50 (at B-cell receptor CD22; in experiment [1]) were 3.7 µM and 6.2 µM, respectively.

As for `CCCCCC(=O)NC[C@@H](O)[C@@H](O)[C@@H]1O[C@@](OC[C@H]2O[C@@H](Oc3ccc(OC)cc3)[C@H](O)[C@@H](O)[C@H]2O)(C(=O)O)C[C@H](O)[C@H]1NC(=O)CO`, the IC50 on B-cell receptor CD22 amounted to 40.9 µM; in experiment [1], 88.5 µM.

As to `COc1ccc(O[C@@H]2O[C@H](CO[C@]3(C(=O)O)C[C@H](O)[C@@H](NC(=O)CO)[C@H]([C@H](O)[C@H](O)CNCCc4ccc(-c5ccccc5)cc4)O3)[C@H](O)[C@H](O)[C@H]2O)cc1`, the IC50 was 5.48 µM at B-cell receptor CD22 and 11.2 µM in experiment [1].

For the molecule `COc1ccc(O[C@@H]2O[C@H](CO[C@]3(C(=O)O)C[C@H](O)[C@@H](NC(=O)CO)[C@H]([C@H](O)[C@H](O)CNCc4ccc(-c5ccc(C)cc5)cc4)O3)[C@H](O)[C@H](O)[C@H]2O)cc1`, the IC50 is 9.83 µM at B-cell receptor CD22 and 27 µM in experiment [1].

Take `COc1ccc(O[C@@H]2O[C@H](CO[C@]3(C(=O)O)C[C@H](O)[C@@H](NC(=O)CO)[C@H]([C@H](O)[C@H](O)CNC(=O)c4ccc5ccccc5c4)O3)[C@H](O)[C@H](O)[C@H]2O)cc1`: the IC50 is 2.6 µM on B-cell receptor CD22 and 90 µM in experiment [1].

On to `COc1ccc(O[C@@H]2O[C@H](CO[C@]3(C(=O)O)C[C@H](O)[C@@H](NC(=O)CO)[C@H]([C@H](O)[C@H](O)CNC(=O)c4ccc(-c5ccc(C(=O)O)cc5)cc4)O3)[C@H](O)[C@H](O)[C@H]2O)cc1`, for which the IC50 stood at 73.3 µM at B-cell receptor CD22 and 23.4 µM in experiment [1].

As for `COc1ccc(O[C@@H]2O[C@H](CO[C@]3(C(=O)O)C[C@H](O)[C@@H](NC(=O)CO)[C@H]([C@H](O)[C@H](O)CNC(=O)C4CCCCC4)O3)[C@H](O)[C@H](O)[C@H]2O)cc1`, the IC50 turned out to be 16 µM at B-cell receptor CD22 and 65.3 µM in experiment [1].

For the molecule `COc1ccc(O[C@@H]2O[C@H](CO[C@]3(C(=O)O)C[C@H](O)[C@@H](NC(=O)CO)[C@H]([C@H](O)[C@H](O)CNC(=O)CCc4ccc(O)cc4)O3)[C@H](O)[C@H](O)[C@H]2O)cc1`, the IC50 on B-cell receptor CD22 worked out at 7.65 µM; in experiment [1] it was 139 µM.

As to `COc1ccc(O[C@@H]2O[C@H](CO[C@]3(C(=O)O)C[C@H](O)[C@@H](NC(=O)CO)[C@H]([C@H](O)[C@H](O)CNCc4ccc(-c5cccc(C(=O)O)c5)cc4)O3)[C@H](O)[C@H](O)[C@H]2O)cc1`, the IC50 on B-cell receptor CD22 is 7.48 µM; in experiment [1] it was 32.7 µM.

For `COc1ccc(O[C@@H]2O[C@H](CO[C@]3(C(=O)O)C[C@H](O)[C@@H](NC(=O)CO)[C@H]([C@H](O)[C@H](O)CNC(=O)Cc4ccc(-c5ccc(O)cc5)cc4)O3)[C@H](O)[C@H](O)[C@H]2O)cc1`, the IC50 on B-cell receptor CD22 is 0.9 µM; in experiment [1], 1.7 µM.

Take `COc1ccc(O[C@@H]2O[C@H](CO[C@]3(C(=O)O)C[C@H](O)[C@@H](NC(=O)CO)[C@H]([C@H](O)[C@H](O)CNC(=O)Cc4ccc5ccccc5c4)O3)[C@H](O)[C@H](O)[C@H]2O)cc1`: the IC50 is 1 µM at B-cell receptor CD22 and 24.7 µM in experiment [1].

As for `COc1ccc(O[C@@H]2O[C@H](CO[C@]3(C(=O)O)C[C@H](O)[C@@H](NC(=O)CO)[C@H]([C@H](O)[C@H](O)CNCc4ccc(-c5ccc(O)cc5)cc4)O3)[C@H](O)[C@H](O)[C@H]2O)cc1`, the IC50 at B-cell receptor CD22 stood at 0.24 µM; in experiment [1], 6.43 µM.

On to `COc1ccc(O[C@@H]2O[C@H](CO[C@]3(C(=O)O)C[C@H](O)[C@@H](NC(=O)CO)[C@H]([C@H](O)[C@H](O)CNC(=O)c4ccc(-c5ccccc5)cc4)O3)[C@H](O)[C@H](O)[C@H]2O)cc1`, for which the IC50 on B-cell receptor CD22 came out at 1.1 µM; in experiment [1], 52.9 µM.

On to `COc1ccc(O[C@@H]2O[C@H](CO[C@]3(C(=O)O)C[C@H](O)[C@@H](NC(=O)CO)[C@H]([C@H](O)[C@H](O)CNCc4ccc(-c5ccc(OC)cc5)cc4)O3)[C@H](O)[C@H](O)[C@H]2O)cc1`, for which the IC50 is 1.76 µM at B-cell receptor CD22 and 30 µM in experiment [1].

As to `COc1ccc(O[C@@H]2O[C@H](CO[C@]3(C(=O)O)C[C@H](O)[C@@H](NC(=O)CO)[C@H]([C@H](O)[C@H](O)CNCc4ccc(-c5ccc(C(=O)O)cc5)cc4)O3)[C@H](O)[C@H](O)[C@H]2O)cc1`, the half-maximal inhibitory concentration (IC50) on B-cell receptor CD22 amounted to 43 µM; in experiment [1] it was 10 µM.

In the case of `COc1ccc(O[C@@H]2O[C@H](CO[C@]3(C(=O)O)C[C@H](O)[C@@H](NC(=O)CO)[C@H]([C@H](O)[C@H](O)CNCc4ccc(-c5cccc(O)c5)cc4)O3)[C@H](O)[C@H](O)[C@H]2O)cc1`, the IC50 is 1.73 µM at B-cell receptor CD22 and 16.5 µM in experiment [1].

For the molecule `COc1ccc(O[C@@H]2O[C@H](CO[C@]3(C(=O)O)C[C@H](O)[C@@H](NC(=O)CO)[C@H]([C@H](O)[C@H](O)CNC(=O)CCc4ccccc4)O3)[C@H](O)[C@H](O)[C@H]2O)cc1`, the IC50 was found to be 10.4 µM on B-cell receptor CD22 and 168 µM in experiment [1].

Regarding `COc1ccc(O[C@@H]2O[C@H](CO[C@]3(C(=O)O)C[C@H](O)[C@@H](NC(=O)CO)[C@H]([C@H](O)[C@H](O)CNC(=O)c4ccc(-c5cccc(C(=O)O)c5)cc4)O3)[C@H](O)[C@H](O)[C@H]2O)cc1`, the IC50 is 7.13 µM at B-cell receptor CD22 and 16.6 µM in experiment [1].

With `COc1ccc(O[C@@H]2O[C@H](CO[C@]3(C(=O)O)C[C@H](O)[C@@H](NC(=O)CO)[C@H]([C@H](O)[C@H](O)CNCc4ccc(-c5ccccc5)cc4)O3)[C@H](O)[C@H](O)[C@H]2O)cc1`, the IC50 on B-cell receptor CD22 came out at 0.47 µM; in experiment [1], 16.3 µM.

For `COc1ccc(O[C@@H]2O[C@H](CO[C@]3(C(=O)O)C[C@H](O)[C@@H](NC(=O)CO)[C@H]([C@H](O)[C@H](O)CNC(=O)c4ccc(-c5ccc(O)cc5)cc4)O3)[C@H](O)[C@H](O)[C@H]2O)cc1`, the IC50 at B-cell receptor CD22 is 0.4 µM; in experiment [1], 8.63 µM.

For the molecule `COc1ccc(O[C@@H]2O[C@H](CO[C@]3(C(=O)O)C[C@H](O)[C@@H](NC(=O)CO)[C@H]([C@H](O)[C@H](O)CNC(=O)C(c4ccccc4)c4ccccc4)O3)[C@H](O)[C@H](O)[C@H]2O)cc1`, the results for the IC50 (on B-cell receptor CD22; in experiment [1]) were 8.85 µM and 63.5 µM, respectively.

For the molecule `COc1ccc(O[C@@H]2O[C@H](CO[C@]3(C(=O)O)C[C@H](O)[C@@H](NC(=O)CO)[C@H]([C@H](O)[C@H](O)CNCc4ccc(-c5ccccc5O)cc4)O3)[C@H](O)[C@H](O)[C@H]2O)cc1`, the figures for the IC50 (on B-cell receptor CD22; in experiment [1]) were 0.23 µM and 12.5 µM, respectively.
